Experiment [1] deals with Trypanosoma cruzi. As to the kind of experiment: Growth inhibition of Trypanosoma cruzi CL-Brener clone epimastigotes […] at 25 uM measured on […] by Brener method. The class given is functional. The conditions noted are these: 120 h, read-out: GI. The gist of the method:
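Axenic epimastigote culture (CL Brener) ran at 28 °C in BHI-tryptose with 5% FBS. Start density was 1 × 10⁶ cells/mL, with drug added from a DMSO stock (final ≤0.4%). %GI = {1 − [(Ap − A0p)/(Ac − A0c)]} × 100, using A600 at day 5 and day 0, drug versus drug-free control. Means of three experiments.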

Experiment [2] has as its system Trypanosoma cruzi. In words: Antitrypanosomal activity against Trypanosoma cruzi SN3 trypomastigotes infected in african green monkey Vero cells assessed as parasite viability at 12.5 uM after 24 hrs by MTT assay. The format is functional.
Experiment [3] concerns Trypanosoma cruzi. As to the kind of experiment: Antitrypanosomal activity against Trypanosoma cruzi SN3 trypomastigotes infected in african green monkey Vero cells assessed as parasite viability at 6.6 uM after 24 hrs by MTT assay. The class given is functional.
Experiment [4] has as its system Trypanosoma cruzi. As to the kind of experiment: Antitrypanosomal activity against Trypanosoma cruzi CL-Brener clone epimastigotes […] measured on […] by Brener method. The class given is functional, organism-based. The conditions noted are these: 120 h. The gist of the method:
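CL Brener epimastigotes were grown axenically at 28 °C in BHI-tryptose with 5% FBS. Day-0 inoculum was 1 × 10⁶ cells/mL from a 10-day stationary culture. Drug came from a DMSO stock, with final DMSO ≤0.4%; control had 0.4% DMSO and no drug. A600 was read daily. IC50 was the concentration reducing the day-5 absorbance ratio versus control to 50%.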

Experiment [5] deals with Trypanosoma cruzi. In words: Antitrypanosomal activity against Trypanosoma cruzi SN3 trypomastigotes infected in african green monkey Vero cells assessed as parasite viability at 22 uM after 24 hrs by MTT assay. The class given is functional. The gist of the method: (§1)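 Vero cells were infected with SN-3 metacyclic trypomastigotes, then reinfected at 1 × 10⁶ parasites per 25 cm². Harvested trypomastigotes (1 × 10⁷) were incubated in FBS-RPMI at 37 °C for 24 h with or without compound. MTT was added to an aliquot at 0.5 mg/mL final, 28 °C for 4 h. SDS–HCl solubilisation ran overnight. Read-out was A570, reference 690 nm; untreated parasites = 100% viability.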

Experiment [6] deals with Trypanosoma cruzi. As to the kind of experiment: Induction of nitro-anion radical production in epimastigotes form of Trypanosoma cruzi Tulahuen microsomes at 1 mM after 25 mins by ESR spectroscopy. The class given is functional. The conditions noted are these: Microsome.
For experiment [7], the system named is Trypanosoma cruzi. In words: Induction of nitro-anion radical production in epimastigotes form of Trypanosoma cruzi Tulahuen microsomes at 2 mM after 25 mins by ESR spectroscopy. The class given is functional. The conditions noted are these: Microsome.
Experiment [8] relates to Trypanosoma cruzi. In words: Antitrypanosomal activity against Trypanosoma cruzi SN3 trypomastigotes infected in african green monkey Vero cells assessed as parasite viability at 16.4 uM after 24 hrs by MTT assay. The format is functional.
For experiment [9], the system named is Trypanosoma cruzi. As to the kind of experiment: Antitrypanosomal activity against Trypanosoma cruzi SN3 trypomastigotes infected in african green monkey Vero cells assessed as parasite viability at 11 uM after 24 hrs by MTT assay. The format is functional. In short, it runs like this:
as §1

pIC50: −log10 of the molar value. Active and inactive are the calls of the source. The calls are words filed in the database; no cut-off is given here.

The results in this text go back to ChEMBL document CHEMBL1137705, “Study of 5-nitroindazoles' anti-Trypanosoma cruzi mode of action: electrochemical behaviour and ESR spectroscopic studies” (Eur J Med Chem, 2009).

Take `CN(C)CCCCCn1nc(OCc2ccccc2)c2cc([N+](=O)[O-])ccc21`: the inhibition of growth at 25 µM in the experiment with Trypanosoma cruzi [1] was 100%. Moreover, in the experiment with Trypanosoma cruzi [2], the Activity is 0.49%.
Regarding `O=c1c2cc([N+](=O)[O-])ccc2n2n1CCCCC2`, in the experiment with Trypanosoma cruzi [1], the inhibition of growth at 25 µM was determined as 4%.
In the case of `O=[N+]([O-])c1ccc2c(c1)c(OCc1ccccc1)nn2CCCCCN1CCCCC1`, in the experiment with Trypanosoma cruzi [1], the inhibition of growth at 25 µM was found to be 100%. In addition, the Activity with Trypanosoma cruzi [3] came out at 0.29%.
As for `CCCCNCCCCCn1nc(OC)c2cc([N+](=O)[O-])ccc21`, the inhibition of growth at 25 µM in the experiment on Trypanosoma cruzi [1] came to 58%. In the experiment on Trypanosoma cruzi [4], this compound showed a pIC50 of 4.66. Also, the Activity in the experiment with Trypanosoma cruzi [5] is 40.04%. The outcome in the experiment on Trypanosoma cruzi [6] and in the experiment with Trypanosoma cruzi [7] was Active.
For the compound `CN(C)CCOCCn1nc(OCc2ccccc2)c2cc([N+](=O)[O-])ccc21`, the inhibition of growth at 25 µM in the experiment with Trypanosoma cruzi [1] was found to be 80%. The Activity in the experiment with Trypanosoma cruzi [8] turned out to be 0.56%.
As for `O=[N+]([O-])c1ccc2c(c1)c(O)nn2CCOCCN1CCSCC1`, the inhibition of growth at 25 µM in the experiment on Trypanosoma cruzi [1] was 0%.
Take `O=[N+]([O-])c1ccc2c(c1)c(O)nn2CCOCCN1CCCCC1`: in the experiment on Trypanosoma cruzi [1], the inhibition of growth at 25 µM worked out at 9%.
Same read-out and setting: to `O=[N+]([O-])c1ccc2c(c1)c(OCc1ccccc1)nn2CCOCCN1CCCCC1` belongs 24%.
As for `O=[N+]([O-])c1ccc2c(c1)c(OCc1ccccc1)nn2CCOCCN1CCSCC1`, the inhibition of growth at 25 µM with Trypanosoma cruzi [1] came to 20%.
The same measure, in the same setting: to `O=[N+]([O-])c1ccc2c(c1)c(OCc1ccccc1)nn2CCOCC[N+]1([O-])CCCCC1` belongs 0%.
Still for that read-out and setting: to `CN(C)CCOCCn1nc(O)c2cc([N+](=O)[O-])ccc21` belongs 3%; to `CN(C)CCCCCn1nc(OCc2ccccc2)c2ccccc21`, 18%; to `C[N+](C)([O-])CCOCCn1nc(OCc2ccccc2)c2cc([N+](=O)[O-])ccc21`, 6%.
Still for that read-out and setting: under `COc1nn(CCOCCN2CCCCC2)c2ccc([N+](=O)[O-])cc12` stands 25%.
Regarding `CC1CS(=O)(=O)CCN1/N=C/c1ccc([N+](=O)[O-])o1` (configuration not stated) [NIFURTIMOX], the inhibition of growth at 25 µM in the experiment with Trypanosoma cruzi [1] is 100%. The compound also had a pIC50 in the experiment on Trypanosoma cruzi [4] of 5.47.
Consider `CCCCNCCCCCn1nc(OCc2ccccc2)c2cc([N+](=O)[O-])ccc21`, for which the inhibition of growth at 25 µM in the experiment with Trypanosoma cruzi [1] was 94%. The pIC50 in the experiment with Trypanosoma cruzi [4] was 4.96. Further, the Activity in the experiment on Trypanosoma cruzi [9] is -0.37%.
`O=c1c2cc([N+](=O)[O-])ccc2n2n1CCOCC2`: in the experiment with Trypanosoma cruzi [1], the inhibition of growth at 25 µM is 6%.
